Experimental data taken from ChEMBL document CHEMBL4219101, “Discovery of 18β-glycyrrhetinic acid conjugated aminobenzothiazole derivatives as Hsp90-Cdc37 interaction disruptors that inhibit cell migration and reverse drug resistance” (Bioorg Med Chem, 2018).

Legend:
[1] = Inhibition of His-tagged full-length Hsp90 (unknown origin)/GST-tagged Cdc37M (unknown origin) interaction after 1 hr by HTRF assay; set-up: species or system Homo sapiens
Procedure, shortened: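 TR-FRET in PBS containing 400 mM KF, pH 7.3. His-tagged full-length Hsp90 and GST-Cdc37M, each 250 nM final, incubated with compound for 1 h at 37 °C. Anti-GST-Cryptate and anti-6His-XL665 then added for a further 0.5 h at 37 °C. Excitation 320 nm, emission 665/620 nm, reported as ratio ×10,000. Negative and blank controls run in each assay.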

A549 = assay: Antiproliferative activity against human A549 cells after 48 hrs by MTT assay; assay type: functional, cell-based; settings: A549, 48 h
Procedure, shortened: (§1)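 Cells in log phase seeded at about 1.0 × 10^5 cells/mL in 96-well plates, left 12 h at 37 °C, 5% CO2. Compounds dissolved in DMSO, added at 2.5, 5, 10, 20 and 50 µM, 48 h exposure. Absorbance read at 570/630 nm dual wavelength. Survival expressed relative to negative control. IC50 by Bliss method (n = 5), tests done in triplicate.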

MCF7 = assay: Antiproliferative activity against human MCF7 cells after 48 hrs by MTT assay; assay type: functional, cell-based; settings: MCF7, 48 h; procedure, shortened: as §1
HepG2 = assay: Antiproliferative activity against human HepG2 cells after 48 hrs by MTT assay; assay type: functional, cell-based; settings: HepG2, 48 h; procedure, shortened: as §1
HCT-116 = assay: Antiproliferative activity against human HCT116 cells after 48 hrs by MTT assay; assay type: functional, cell-based; settings: HCT-116, 48 h; procedure, shortened: as §1

SMILES | IC50 [1] | IC50 (A549) | IC50 (MCF7) | IC50 (HepG2) | IC50 (HCT-116)
CCOC(=O)[C@@]1(C)CC[C@]2(C)CC[C@]3(C)C(=CC(=O)[C@@H]4[C@@]5(C)CC[C@H](OC(=O)CCC(=O)Nc6nc7ccc(OC)cc7s6)C(C)(C)[C@@H]5CC[C@]43C)[C@@H]2C1 | 8.24 µM | 15.5 µM | 18.5 µM | 20.4 µM | 21.3 µM
CC1(C)[C@@H](O)CC[C@]2(C)[C@H]3C(=O)C=C4[C@@H]5C[C@@](C)(C(=O)Nc6nc7ccccc7s6)CC[C@]5(C)CC[C@@]4(C)[C@]3(C)CC[C@@H]12 | 89.5 µM | 75.4 µM | 71.4 µM | 88 µM | 80.7 µM
CC1(C)[C@@H](O)CC[C@]2(C)[C@H]3C(=O)C=C4[C@@H]5C[C@@](C)(C(=O)Nc6nc7ccc(Cl)cc7s6)CC[C@]5(C)CC[C@@]4(C)[C@]3(C)CC[C@@H]12 | 36.9 µM | 22.8 µM | 16.5 µM | 21.8 µM | 16.3 µM
CCOC(=O)[C@@]1(C)CC[C@]2(C)CC[C@]3(C)C(=CC(=O)[C@@H]4[C@@]5(C)CC[C@H](OC(=O)CCC(=O)Nc6nc7c(Br)cccc7s6)C(C)(C)[C@@H]5CC[C@]43C)[C@@H]2C1 | 15.3 µM | 20.7 µM | 24.4 µM | 29.9 µM | 26.8 µM
CC(=O)O[C@H]1CC[C@]2(C)[C@H]3C(=O)C=C4[C@@H]5C[C@@](C)(C(=O)Nc6nc7ccc(F)cc7s6)CC[C@]5(C)CC[C@@]4(C)[C@]3(C)CC[C@H]2C1(C)C | 54.3 µM | 85.5 µM | 71.2 µM | 65.6 µM | > 100 µM
Cc1cccc2sc(NC(=O)[C@@]3(C)CC[C@]4(C)CC[C@]5(C)C(=CC(=O)[C@@H]6[C@@]7(C)CC[C@H](O)C(C)(C)[C@@H]7CC[C@]65C)[C@@H]4C3)nc12 | > 100 µM | > 100 µM | > 100 µM | > 100 µM | > 100 µM
CC1(C)[C@@H](O)CC[C@]2(C)[C@H]3C(=O)C=C4[C@@H]5C[C@@](C)(C(=O)Nc6nc7ccc(F)cc7s6)CC[C@]5(C)CC[C@@]4(C)[C@]3(C)CC[C@@H]12 | 32.3 µM | 32.2 µM | 31.1 µM | 36.4 µM | 31.5 µM
COc1cccc2sc(NC(=O)[C@@]3(C)CC[C@]4(C)CC[C@]5(C)C(=CC(=O)[C@@H]6[C@@]7(C)CC[C@H](O)C(C)(C)[C@@H]7CC[C@]65C)[C@@H]4C3)nc12 | > 100 µM | 76 µM | 74.5 µM | 86.3 µM | 74.7 µM
CCOC(=O)[C@@]1(C)CC[C@]2(C)CC[C@]3(C)C(=CC(=O)[C@@H]4[C@@]5(C)CC[C@H](OC(=O)CCC(=O)Nc6nc7c(OC)cccc7s6)C(C)(C)[C@@H]5CC[C@]43C)[C@@H]2C1 | 10.4 µM | 16.4 µM | 20.1 µM | 21.9 µM | 23.1 µM
CC(=O)O[C@H]1CC[C@]2(C)[C@H]3C(=O)C=C4[C@@H]5C[C@@](C)(C(=O)Nc6nc7ccc(C)cc7s6)CC[C@]5(C)CC[C@@]4(C)[C@]3(C)CC[C@H]2C1(C)C | > 100 µM | > 100 µM | > 100 µM | > 100 µM | > 100 µM
COc1cccc2sc(NC(=O)[C@@]3(C)CC[C@]4(C)CC[C@]5(C)C(=CC(=O)[C@@H]6[C@@]7(C)CC[C@H](OC(C)=O)C(C)(C)[C@@H]7CC[C@]65C)[C@@H]4C3)nc12 | > 100 µM | > 100 µM | > 100 µM | > 100 µM | > 100 µM
CC(=O)O[C@H]1CC[C@]2(C)[C@H]3C(=O)C=C4[C@@H]5C[C@@](C)(C(=O)Nc6nc7ccc(Br)cc7s6)CC[C@]5(C)CC[C@@]4(C)[C@]3(C)CC[C@H]2C1(C)C | 81.9 µM | 69.7 µM | 78.1 µM | 86 µM | 76.8 µM
O=c1[nH]cc(F)c(=O)[nH]1 [FLUOROURACIL] | – | 19.5 µM | 15.8 µM | 23.6 µM | 17.2 µM
